B2AR ag: human beta-2 adrenergic receptor agonism by FAP. response, % (no concentration beside the values). P07550. 340,000 tested, 0.43% active. Am2.2-beta2AR cells, FAP receptor internalization, flow cytometry;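 active = response above a set limit, near 3 SD of response in nonfluorescent compounds, cut at about 42% in these data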
CCR6 antag: CCR6 (human) receptor antagonism | P51684 | CHO-K1 CCR6 PathHunter beta-arrestin, luminescence, CCL20-stimulated | inhibition, % at 20 µM | 340,000 tested, 0.49% active | AID 493098;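 active = compounds whose inhibition of the agonist-driven luminescence signal at 20 µM reaches about 50%, limit read from the data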;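 also: cells stimulated with CCL20 at 14 nM final; plate controls were DMSO with CCL20 for no effect and DMSO without agonist for full effect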
CXCR6 inh: inhibitors of human CXCR6 receptor | O00574 | CHO-K1 PathHunter CXCR6 beta-arrestin, luminescence | inhibition, % at 20 µM | 360,000 tested, 0.36% active; in the data active = inhibition above about 34%, passing the limit was not always enough;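 also: antagonist mode with CXCL16 agonist at 10 nM final; 0% = 10 nM CXCL16 with DMSO and 100% = unstimulated wells without agonist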
Target sequence (O00574 whole entry, looked up): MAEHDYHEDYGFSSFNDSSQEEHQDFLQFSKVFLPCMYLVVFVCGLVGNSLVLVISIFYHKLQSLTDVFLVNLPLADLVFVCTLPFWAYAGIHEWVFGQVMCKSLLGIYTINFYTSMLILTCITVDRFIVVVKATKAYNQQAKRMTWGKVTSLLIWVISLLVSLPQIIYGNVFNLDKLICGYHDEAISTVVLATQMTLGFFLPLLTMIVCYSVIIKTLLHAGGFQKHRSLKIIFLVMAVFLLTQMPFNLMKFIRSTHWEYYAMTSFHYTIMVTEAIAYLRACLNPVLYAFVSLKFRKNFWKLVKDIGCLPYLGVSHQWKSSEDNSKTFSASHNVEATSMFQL
APJ antagonist: blocks the human apelin receptor APJ | CHO-K1 APJ beta-arrestin complementation, luminescence | inhibition, % at 20 µM | 330,000 tested, 0.32% active | AID 2521;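 active = inhibition above about 40% at 20 µM, limit read from the data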;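 also: cells challenged with 10 nM apelin-13 agonist together with compound; plate controls were apelin-13 plus DMSO wells for no effect and DMSO wells lacking apelin-13 for full effect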
EBI2 block: blocks human EBI2 receptor beta-arrestin signaling; P32249; EBI2 beta-arrestin recruitment, luminescence, 7a,25-OHC stimulated; inhibition, % at 5 µM; 360,000 tested, 0.81% active; in the data active = inhibition above about 38%;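 also: enzyme fragment complementation signal reports receptor beta-arrestin coupling in cells; 0% = agonist plus DMSO wells and 100% = wells without agonist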
APJ agonist: activates the human apelin receptor APJ; CHO-K1 APJ PathHunter beta-arrestin, luminescence; 0% DMSO wells, 100% apelin; 330,000 tested, 0.11% active; AID 2520; P35414; activation, % at 20 µM;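 active = activation more than six SD over the plate average, tested at 20 µM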;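 also: 0% = DMSO alone and 100% = apelin-13 at 10 nM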
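Material: CHO-K1 APJ beta-arrestin complementation cell line; Input: cell density 1000 per well; Incubation: compound stimulation 90 min at 25 °C, detection 60 min; Signal: luminescence from split beta-galactosidase complementation, Galacton Star/Emerald II substrate; Controls: DMSO-only wells as negative, 10 nM Apelin-13 as positive control.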
* marks the source's active call; other numbers are inactive results. Only some compounds are listed: those with a hit (about 1.8% of all), similar ones and a draw of the others.

For CC(=O)OC[C@]12CCC(C)=C[C@H]1O[C@@H]1[C@H](O)[C@@H](OC(C)=O)[C@@]2(C)[C@]12CO2 the results were B2AR ag 103*, CCR6 antag 7, CXCR6 inh 4, APJ antagonist 15, EBI2 block 14 and APJ agonist -2.
C[C@@H]1C[C@@H]([C@H](O)CC2CC(=O)NC(=O)C2)C(=O)[C@@H](C)C1 was read as B2AR ag 11, CCR6 antag -6, CXCR6 inh 8, APJ antagonist -17, EBI2 block 16 and APJ agonist 0.
For COc1cc(/C=C/[N+](=O)[O-])ccc1O the results were B2AR ag 26, CCR6 antag 56*, CXCR6 inh 28, APJ antagonist -15, EBI2 block -26 and APJ agonist 1.
Screening CC1=CC2/C=C(\C)CCC(O)C(O)/C=C/C(=O)C23C(=O)NC(CC(C)C)C3C1C (stereo not drawn) returned B2AR ag 40, CCR6 antag 33, CXCR6 inh 29, APJ antagonist 19, EBI2 block 47* and APJ agonist -1.
COc1ccc(CCNC2CCCCC2)cc1OC was read as B2AR ag -1, CCR6 antag 2, CXCR6 inh -14, APJ antagonist 2, EBI2 block -4 and APJ agonist -3.
Screening C=C(CO)CC1CC(O)[C@]2(C)OC3CC4OC5C[C@]6(C)O[C@]7(C)CCC8OC9C[C@]%10(C)OC%11C(C)=CC(=O)OC%11CC%10OC9C[C@@H](C)C8OC7CC6O[C@]5(C)C/C=C\C4OC3CC2O1 (stereo partly drawn) returned B2AR ag 0, CCR6 antag -4, CXCR6 inh -6, APJ antagonist -79, EBI2 block -3 and APJ agonist 0.
For CC(=O)Nc1ccc(OC(=O)N(C)c2ccc(C)cc2)cc1 the results were B2AR ag 2, CCR6 antag 3, CXCR6 inh -9, APJ antagonist 5, EBI2 block -10 and APJ agonist -3.
For CCN(CC)c1ccc(/C=C/[N+](=O)[O-])cc1 the results were B2AR ag 63*, CCR6 antag 44, CXCR6 inh 40*, APJ antagonist 35, EBI2 block 0 and APJ agonist 2.
Screening CN1C(=O)/C(=C/c2cccn2-c2ccc3ccccc3c2)C(=O)NC1=S returned B2AR ag 47*, CCR6 antag 18, CXCR6 inh 34, APJ antagonist -11, EBI2 block 25 and APJ agonist 11.
For Nc1c(Br)cc2c3c(cccc13)-c1ccccc1-2 the results were CCR6 antag 2.
CCOc1ccc2nc(N=Nc3c(O)[nH]c(=S)[nH]c3=O)sc2c1 was read as B2AR ag 1, CCR6 antag 50*, CXCR6 inh 29, APJ antagonist 56*, EBI2 block 11 and APJ agonist -6.
`CC1CCC(N2CCN(C(=O)COc3ccccc3)CC2)CC1` (stereo not drawn) gave B2AR ag 2, CCR6 antag 0, CXCR6 inh 9, APJ antagonist -20, EBI2 block 32 and APJ agonist 1.
`N#Cc1ncc(N=Cc2ccc(N(CCCl)CCCl)cc2)s1` gave B2AR ag 10, CCR6 antag 12, CXCR6 inh -3 and EBI2 block 15.
Screening C[C@]12C[C@H](O)[C@@H](O)C[C@@H]1CC[C@@H]1[C@@H]2CC[C@]2(C)C(=O)CC[C@@H]12 returned CXCR6 inh -2 and EBI2 block 3.
O=c1[nH]c(=S)[nH]c(O)c1/C=C1/C=c2ccccc2=N1 was read as B2AR ag 52*, CCR6 antag 30, CXCR6 inh 6 and EBI2 block -23.
`CC(=O)OC(C)(C)/C=C/C(=O)C(C)(O)C1C(O)CC2(C)C3CC=C4C(CC(O)C(=O)C4(C)C)C3(C)C(=O)CC12C` (stereo not drawn) gave B2AR ag 16, CCR6 antag 27, CXCR6 inh 8 and EBI2 block -47.
COC(=O)C1=C(c2ccccc2OCc2ccccc2)C[C@@H]2CC[C@H]1N2C(=O)NCCOc1ccc(OC)cc1 was read as B2AR ag 2, CCR6 antag 14, CXCR6 inh 15, APJ antagonist 2, EBI2 block 51* and APJ agonist -4.
Screening Cc1ccc(/C=C2\C(=O)NC(=S)N(c3ccccc3F)C2=O)s1 returned B2AR ag 71*, CCR6 antag 96*, CXCR6 inh 40* and EBI2 block 11.
Screening ON1C2CCCCC2N(O)C1c1ccccc1 (stereo not drawn) returned B2AR ag 6, CCR6 antag 67*, CXCR6 inh 34, APJ antagonist 33, EBI2 block -1 and APJ agonist -15.
For COC1C(C)OC(OC2CC(C)(O)Cc3cc4c(c(O)c32)C(=O)c2c(O)cc3c(c2C4=O)OC2OC3(C)C(O)C(N(C)C)C2O)C(OC)C1(C)OC (stereo not drawn) the results were B2AR ag -4, CCR6 antag 10, CXCR6 inh 5 and EBI2 block -28.
Screening O=c1[nH]c(=O)n(-c2cccc(F)c2)c(O)c1/C=C1\C=Nc2ccccc21 returned B2AR ag 44*, CCR6 antag -10, CXCR6 inh 0, APJ antagonist -3, EBI2 block -7 and APJ agonist 1.
`CC(=O)OC(C)(C)/C=C/C(=O)C(C)(O)C1[C@H](O)C[C@@]2(C)C3CC=C4C(CC[C@@H](O)C4(C)C)[C@]3(CO)C(=O)C[C@]12C` (stereo partly drawn) gave B2AR ag 52*, CCR6 antag 20, CXCR6 inh 7, APJ antagonist 12, EBI2 block -77 and APJ agonist 0.
`COc1cccc(C(c2nnnn2Cc2ccccc2)N2CCC3(CC2)C(=O)NCN3c2ccccc2)c1OC` (stereo not drawn) gave CXCR6 inh 3 and EBI2 block 10.
CCOC(=O)[C@]12Cc3cc(C)ccc3[C@H]1N(C1CCCCC1)C(=O)c1cc(OC)ccc12 was read as CXCR6 inh 26 and EBI2 block 76*.
`Cc1cc(C(=O)O)c(C)n1C1CC1` gave B2AR ag 7, CCR6 antag 5, CXCR6 inh -6, APJ antagonist -2, EBI2 block -5 and APJ agonist -2.
Screening COC(=O)C1=CO[C@@H](C)[C@@H]2CN(CCc3c[nH]c4ccccc34)CC[C@H]12 returned B2AR ag 3, CCR6 antag -5, CXCR6 inh 5, APJ antagonist -16, EBI2 block 9 and APJ agonist -4.
`CCC(C)C1NC(=O)C(NC(=O)C(CC(C)C)N(C)C(=O)C2CCCN2C(=O)C(C)O)C(C)OC(=O)C(Cc2ccc(OC)cc2)N(C)C(=O)C2CCCN2C(=O)C(CC(C)C)NC(=O)[C@H](C)C(=O)[C@H](C(C)C)OC(=O)CC1O` (stereo partly drawn) gave B2AR ag 42*, CCR6 antag 17, CXCR6 inh 16 and EBI2 block 17.
For CCCCn1c(N)c(C(=O)OCC2CCCO2)c2nc3ccccc3nc21 (stereo not drawn) the results were B2AR ag 3, CCR6 antag 11, CXCR6 inh 2, APJ antagonist 19, EBI2 block 2 and APJ agonist -5.
CCN1CCC2(CC1)NC(=O)c1ccccc1O2 was read as B2AR ag -7, CCR6 antag 13, CXCR6 inh 8, APJ antagonist 14, EBI2 block -4 and APJ agonist -3.
For COc1ccc(N2C(=O)/C(=C/C=C/c3ccccc3[N+](=O)[O-])C(=O)NC2=S)cc1 the results were CCR6 antag 59*, APJ antagonist -1 and APJ agonist 2.

Screening results from PubChem.
